High-throughput results: PubChem BioAssay, several laboratories
VLA-4 inh: inhibition in human VLA-4 binding assay, primary screen, VLA-4 allosteric modulator project, MLPCN library, flow cytometry, VLA-4 expressing cells; Integrin alpha-4 (Homo sapiens), P13612; ligand binding flow cytometry; inhibition, % (about 7 µM as worked out from the volumes in the protocol); hit rate 0.2% among 330,000; AID 2557, 2010; in the data active = inhibition above about 50%
JMJD2C inh: inhibitors of GASC-1 histone demethylase, primary screen, biochemical, fluorescence, DELFIA europium; AID 2099, 2009; GST-JMJD2C(1-420) H3K9me3 demethylation; inhibition, % at 2.35 µM; hit rate 0.069% among 330,000; Lysine-specific demethylase 4C (Homo sapiens), Q9H3R0;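 active = more than half of a compound's replicate wells show inhibition beyond 50%, single wells judged on their own value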;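 also: signal counts dimethyl H3K9 product captured on neutravidin plate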
p-CIP stab down: p/CIP-EGFP fusion destabilizers, primary screen, fluorescence, F442A cells; 16 h; hit rate 0.01% among 290,000; AID 1984, 2009; decrease of EGFP signal, % at 10 µM;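 active = EGFP signal decrease of at least 30% at 10 µM or well 3 SD below plate mean, unless failing retest; inactive = the rest, including hits failing retest or dose response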
Target sequence (Q05BA5 1-1403): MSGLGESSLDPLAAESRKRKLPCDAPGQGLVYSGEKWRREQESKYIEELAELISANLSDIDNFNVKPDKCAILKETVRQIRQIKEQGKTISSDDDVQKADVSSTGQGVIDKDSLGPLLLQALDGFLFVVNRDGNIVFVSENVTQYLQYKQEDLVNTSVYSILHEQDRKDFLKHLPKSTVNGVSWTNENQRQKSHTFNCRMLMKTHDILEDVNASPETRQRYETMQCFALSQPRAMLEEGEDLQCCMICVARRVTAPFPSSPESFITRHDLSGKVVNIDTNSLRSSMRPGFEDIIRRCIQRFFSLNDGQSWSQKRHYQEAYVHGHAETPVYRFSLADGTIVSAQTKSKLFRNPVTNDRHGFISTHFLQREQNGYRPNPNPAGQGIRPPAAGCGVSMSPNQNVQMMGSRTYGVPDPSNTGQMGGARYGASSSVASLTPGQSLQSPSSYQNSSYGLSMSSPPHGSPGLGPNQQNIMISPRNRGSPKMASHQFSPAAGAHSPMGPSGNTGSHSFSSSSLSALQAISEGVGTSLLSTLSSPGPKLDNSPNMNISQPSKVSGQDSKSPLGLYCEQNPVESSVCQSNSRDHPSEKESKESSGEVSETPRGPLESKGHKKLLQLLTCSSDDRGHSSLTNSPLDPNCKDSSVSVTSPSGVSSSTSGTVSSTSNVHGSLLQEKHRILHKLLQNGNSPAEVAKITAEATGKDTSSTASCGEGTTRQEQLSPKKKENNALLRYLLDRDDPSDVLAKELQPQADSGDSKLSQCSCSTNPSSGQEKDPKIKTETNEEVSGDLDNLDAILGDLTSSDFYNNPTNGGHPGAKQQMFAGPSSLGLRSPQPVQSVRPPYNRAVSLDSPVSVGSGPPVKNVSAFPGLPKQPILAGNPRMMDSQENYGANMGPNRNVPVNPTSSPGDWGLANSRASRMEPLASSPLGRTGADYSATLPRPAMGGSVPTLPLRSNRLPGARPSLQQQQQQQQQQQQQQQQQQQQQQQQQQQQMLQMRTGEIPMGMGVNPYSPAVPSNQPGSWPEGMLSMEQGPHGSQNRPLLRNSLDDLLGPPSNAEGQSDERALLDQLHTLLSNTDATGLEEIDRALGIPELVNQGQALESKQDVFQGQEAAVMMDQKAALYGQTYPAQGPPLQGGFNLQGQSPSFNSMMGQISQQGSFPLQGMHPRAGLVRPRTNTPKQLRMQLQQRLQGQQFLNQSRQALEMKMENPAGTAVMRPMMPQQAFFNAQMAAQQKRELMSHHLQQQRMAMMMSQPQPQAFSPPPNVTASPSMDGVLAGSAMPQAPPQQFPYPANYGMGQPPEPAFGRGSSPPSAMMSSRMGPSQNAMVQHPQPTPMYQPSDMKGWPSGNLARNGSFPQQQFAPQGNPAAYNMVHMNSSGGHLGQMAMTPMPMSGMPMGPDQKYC
Arrestin-AP2 inh: inhibitors of beta-arrestin/AP2 binding, primary screen, biochemical, GPCR trafficking, flow cytometry; beta-arrestin 1 C-terminal peptide binding to AP2 beta2-adaptin appendage (human); AID 504490, 2011; hit rate 0.31% among 340,000; inhibition, % at 10 µM; FITC-arrestin peptide / GST-AP2 beads; AP2 beta2 appendage carries R879A mutation;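 active = inhibition above a set limit, near 3 SD of compounds lacking own fluorescence, cut at about 54% in these data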
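Material – AP2 appendage R879A on GSH beads · Buffer or medium – PBS with 0.05% Tween 20 and 0.1% BSA · Probe or stimulus – fluorescein-tagged arrestin peptide at 50 nM final · Incubation – compound with beads 12 min RT, then probe 1 h RT · Detection – high-throughput flow cytometry of beads, ex 488, em 535 nm · Evaluation – percent response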
Arr-AP2 CP1: inhibitors of arrestin peptide binding to AP2, confirmation, biochemical, cherry pick 1, flow cytometry beads. inhibition, % at 10 µM. hit rate 2% among 1,300. shares compounds with Arrestin-AP2 inh. GST-AP2 beads, FITC arrestin peptide binding; GST-fused beta2-adaptin appendage, R879A mutant;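 active = inhibition above a set limit, roughly 3 SD of non-fluorescent compound noise, cut at about 38% in these data; inactive = inhibition at or below that limit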;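 also: loss of bead fluorescence from 50 nM FITC arrestin peptide bound to appendage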
GST-FITC bead: GST-fluorescein capture on glutathione beads, confirmation, artefact control for arrestin-AP2 inhibitor project, biochemical, cherry pick 1, flow cytometry; inhibition, % at 10 µM; GST-fluorescein binding to GSH beads, fluorescence, counter-screen; AID 588338, 2011; shares compounds with Arrestin-AP2 inh; hit rate 2% among 1,300;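 active = inhibition above 50%, about 3 SD of the inhibition seen with non-fluorescent compounds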;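 also: fluorescein maleimide labelled GST captured on 4 micron glutathione beads; higher means more loss of bead fluorescence from quenching or blocked binding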
A number is an active result; n = inactive; x = not tested or not shown. A selection: hits, their analogues and other compounds. The true share with any hit is near 0.57%.

SMILES | VLA-4 inh | JMJD2C inh | p-CIP stab down | Arrestin-AP2 inh | Arr-AP2 CP1 | GST-FITC bead
Cc1ccc2c(c1)nnn2C1CCN(CC(=O)N2c3ccccc3CC2C)CC1 (stereo not drawn) | n | n | n | n | x | x
O=C(CSc1nc2ncc(Br)cc2[nH]1)c1cccc([N+](=O)[O-])c1 | n | n | n | n | x | x
CC1Cc2cc(S(=O)(=O)N3CCN(C)CC3)ccc2N1C(=O)C1CC1 (stereo not drawn) | n | n | n | n | x | x
CC1CC(C)CN(c2oc(-c3ccccc3Cl)nc2C#N)C1 (stereo not drawn) | n | n | n | 118.0 | n | n
COCc1ccc(CN2CCC(C(=O)Nc3cccc(-c4cccc(Cl)c4)c3)CC2)o1 | x | n | n | 56.6 | n | n
Cc1ccc(CN2C(=O)CCC2C(=O)NCCN2CCOCC2)cc1 (stereo not drawn) | n | n | n | n | n | n
Cc1ccn2cc(CCNS(=O)(=O)c3ccc4ccccc4c3)nc2c1 | n | n | n | n | x | x
O=C(c1ccc(S(=O)(=O)NCc2ccco2)cc1)N1CCN(Cc2ccccc2F)CC1 | x | x | x | n | n | n
CCOc1ccc(NCCC#N)cc1 | n | n | n | n | x | x
CCn1c(SCC(=O)Nc2nnc(C)s2)nnc1-c1ccncc1 | n | n | n | n | x | x
COc1cc(/C=C/C(=O)O)ccc1OS(=O)(=O)c1cc(Br)ccc1C | n | n | x | 55.9 | n | n
COc1cccc(-n2nnc3c(=O)n(Cc4cccc(C)c4)cnc32)c1 | n | n | n | n | x | x
COc1ccc(-n2nc(C(=O)NCC(=O)N3CCCCCC3)c3ccccc3c2=O)cc1OC | n | n | n | n | x | x
Cc1cccc(NC(=O)Nc2cnccn2)c1 | n | n | n | n | n | n
O=C1C=C(c2ccc(-c3ccccc3)c(F)c2)C[C@@H](c2ccc3c(c2)OCO3)C1 | n | n | x | n | x | x
COc1ccccc1CC(=O)Nc1cc(C)ccn1 | n | n | n | n | x | x
Clc1ccc2nc(NC3=NCN(CCN4CCOCC4)CN3)nc(-c3ccccc3)c2c1 | x | x | n | x | x | x
Cn1c(N)c(C(=O)COC(=O)c2ccc(OC(F)F)cc2)c(=O)n(C)c1=O | n | x | x | n | n | n
O=[N+]([O-])c1ccc(/C=C/c2ccc3cccc(O)c3n2)cc1 | n | n | n | 56.6 | n | n
CC(=O)Nc1ccc(C(=O)OCC(=O)NCc2ccc3c(c2)OCO3)cc1 | n | n | x | n | x | x
O=C(c1cc(-c2ccccc2)nc2ccccc12)N1CCN(C2CCS(=O)(=O)C2)CC1 (stereo not drawn) | n | n | x | n | x | x
COC(=O)C(N)Cc1ccc(O)c(O)c1 (stereo not drawn) | n | n | n | 80.8 | n | n
CCCCOC(=O)c1ccc(NC(=O)COC(=O)C2CSC3(C)CCC(=O)N23)cc1 (stereo not drawn) | n | n | x | n | n | n
COC(=O)c1ccc(CN2CCC(Oc3cccc(C(=O)N4CCOCC4)c3)CC2)cc1 | n | n | n | 70.1 | n | n
Cn1c(N)c(C(=O)COC(=O)c2ccco2)c(=O)n(C)c1=O | n | n | n | n | n | n
SMILES | VLA-4 inh | JMJD2C inh | p-CIP stab down | Arrestin-AP2 inh | Arr-AP2 CP1 | GST-FITC bead
Oc1cc2c(cc1C(c1ccc(Br)cc1)N1CCCC1)OCO2 (stereo not drawn) | x | x | n | 60.5 | n | n
NC(=O)c1ccc(NC(=O)COC(=O)CC(NC(=O)c2ccccc2Cl)c2ccccc2)cc1 (stereo not drawn) | n | n | n | n | x | x
CCCCNC(=O)Cn1nc([N+](=O)[O-])c([N+](=O)[O-])c1C | n | n | n | 69.2 | n | n
Cc1ccc(NC(=O)c2ccc(=O)[nH]c2)cc1S(=O)(=O)N1CCCCC1 | n | n | n | n | n | n
CCOC(=O)n1c(O)c(N=NC(N)=S)c2cc(C)ccc21 | n | n | n | 54.2 | n | n
CCN(CC)C(=S)NC(=O)c1cc(OC)c(OC)c(OC)c1 | n | n | n | 56.5 | n | n
CCOc1ccccc1NC(=O)Cn1c(=O)c2ccccc2n(CC)c1=O | n | n | n | n | n | n
COc1ccccc1C(O)P(=O)(OC1CCCCC1)OC1CCCCC1 (stereo not drawn) | n | n | n | 54.7 | n | n
Cc1ccccc1-c1ccc(=O)n(CC(=O)Nc2ccc(C(=O)N3CCCC3)cc2)n1 | n | n | n | n | x | x
O=c1[nH]c2ccc(NC(=S)Nc3ccccc3Cl)cc2[nH]1 | n | n | n | 55.3 | n | n
COc1ccc(CCN(C)C(=O)c2cc(-c3ccccc3)nc3ccc(C)cc23)cc1OC | n | n | n | 66.8 | n | n
COc1ccc2c(c1)S/C(=C\C(=O)c1ccncc1)N2C | n | n | n | 91.4 | n | n
Nc1ncc(Br)cc1S(=O)(=O)Nc1ccccc1F | n | n | n | 58.4 | n | n
COc1ccc(-c2noc(CN(C(=O)c3ccc4c(c3)OCO4)C(C)C)n2)cc1OC | n | n | x | 59.7 | n | n
COc1ccc(NC(=O)c2ccc(=O)[nH]c2)cc1S(=O)(=O)N1CCOCC1 | x | x | x | n | n | n
Cc1ccc(NC(=O)Nc2cccc(C)n2)c(C)c1 | n | n | n | n | x | x
COc1ccc(OC)c(NC(=O)CSc2nnc(CCCO)n2-c2ccccc2)c1 | n | n | n | 89.7 | n | n
CC(=O)c1c(C)[nH]c(C(=O)OCC(=O)c2c(N)n(CC(C)C)c(=O)n(C)c2=O)c1C | n | n | x | n | n | n
O=C(Cc1ccccc1[N+](=O)[O-])N1CCN(c2ccccc2F)CC1 | n | n | n | 60.8 | n | n
COc1ccc(-c2noc(CN(C)C(=O)c3ccc4c(c3)OCO4)n2)cc1OC | n | n | n | n | x | x
CC(C)C(=O)N1CCN(c2ccc(NC(=O)COc3ccccc3[N+](=O)[O-])cc2)CC1 | n | n | n | n | x | x
O=C(/C=C/c1ccccc1Cl)N(Cc1ccc(Cl)cc1)C1CCS(=O)(=O)C1 (stereo not drawn) | n | n | n | n | x | x
COc1ccc(CN2CCN(C(=O)c3ccc(S(=O)(=O)NCc4ccco4)cc3)CC2)cc1 | x | x | x | n | n | n
COc1cc(C(=O)O)nc2ccccc12 | n | n | n | 56.4 | n | n
O=C(c1ccoc1)N1CCCC(Nc2ccc(F)c(F)c2)C1 (stereo not drawn) | n | n | n | n | x | x
C[C@@H]1CN([C@@H](C)CO)C(=O)c2cccc(NS(C)(=O)=O)c2O[C@H]1CN(C)C(=O)Nc1ccc(F)cc1 | n | n | x | n | x | x
O=C(NNC(=O)C1CC1)c1cc(Cl)nc2ccccc12 | n | n | n | n | x | x
